Screening results: PubChem, several laboratories
RAM inhibit: inhibitors of the yeast RAM network. S. cerevisiae dse1pr::URA3 reporter, 5-FOA growth OD615, 2 d; analog-sensitive cbk1-as2 kinase mutant strain. inhibition, % at 50 µM. actives 1.8% (n = 190,000). AID 868;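 active means inhibition above a set limit, 3 SD over mean compound inhibition, cut at about 8.4% in these data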;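 further: inhibition rescues growth on 5-FOA so higher OD means more RAM inhibition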
Yeast growth inh: chemicals that inhibit yeast BB579 growth in restrictive medium (lifespan-shortening candidates). S. cerevisiae BB579 growth, OD615, 48 h. inhibition, % at 10 µM. actives 0.51% (n = 140,000). AID 804;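 active means inhibition above a set limit, 3 SD over the mean compound inhibition, cut at about 44% in these data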
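Assay system: S. cerevisiae DeaD strain BB579 yeast. Medium: CSMM-D restrictive synthetic medium containing dextrose (glucose). Times: 4 h cell preincubation, 48 h compound exposure, 30 °C humidified. Signal: OD615 turbidity measurement. Benchmarks: positive control amphotericin B 10 µg/mL.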
Measles CPE: protection of cells from measles virus; Measles virus-infected cells, CPE protection, absorbance; protection (pct of control), % at 4 µM; actives 1.5% (n = 140,000); AID 841; in the data active means protection mostly above about 24%, no sharp cut-off; inactive means mostly below about 26%
Yeast lifespan up: yeast lifespan extension. S. cerevisiae growth with nicotinamide, OD615; deaD strain in restrictive glucose medium. inhibition of the nicotinamide effect, % at 10 µM. actives 0.68% (n = 130,000);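 active means inhibition above a set limit, placed 3 SD over the median of all compounds, cut at about 26% in these data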
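Assay system: engineered S. cerevisiae DeaD replicative-lifespan strain, galactose-grown log-phase cells; Buffer or medium: CSMM-D glucose medium, restrictive; Probe or stimulus: nicotinamide 1.5 mM; Compound: single dose 10 µM compound, 0.25% DMSO; Schedule: 4 h preincubation then 48 h treatment at 30 °C; Technique: OD615 measurement.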
RAM 5-FOA: RAM network inhibition, efflux-deficient strain; 1,200 tested, under 10 active; shares compounds with RAM inhibit; S. cerevisiae efflux-deficient reporter strain, 5-FOA growth OD615, 2 days; max inhibition, %; call rule not given here
A number is an active result. The list is not random: actives were taken first. Their share in the collection is about 3.6%.

CCCCc1ccc(NC(=O)c2cnccn2)cc1 was read as RAM inhibit inactive.
Screening Cc1ccc(C(=O)n2nc(-c3ccccc3)nc2NCc2ccco2)cc1 returned RAM inhibit 13, Yeast growth inh inactive, Measles CPE inactive, Yeast lifespan up inactive and RAM 5-FOA inactive.
CCOc1ccc(C(=O)/C=C/Nc2ccc(S(=O)(=O)Nc3onc(C)c3C)cc2)cc1 was read as RAM inhibit inactive, Yeast growth inh inactive, Measles CPE inactive and Yeast lifespan up inactive.
`COc1ccc(CCN=C(N)NS(=O)(=O)c2ccc(C)c(C)c2)cc1` gave RAM inhibit inactive.
CC12CCC(C(=O)N3CCCc4ccccc43)(OC1=O)C2(C)C (configuration not stated) was read as RAM inhibit inactive, Yeast growth inh inactive, Measles CPE inactive and Yeast lifespan up inactive.
`C=CCNC(=O)c1ccc2c(c1)nnn2C` gave RAM inhibit 14, Yeast growth inh inactive, Measles CPE inactive, Yeast lifespan up inactive and RAM 5-FOA inactive.
Screening COc1cc(C(=O)N2CCN(c3ccccc3)CC2)c([N+](=O)[O-])cc1OC returned RAM inhibit inactive.
Screening O=C(CSc1nc(-c2ccco2)cc(C(F)(F)F)n1)NCCc1ccccc1 returned RAM inhibit 14, Yeast growth inh inactive, Measles CPE inactive, Yeast lifespan up inactive and RAM 5-FOA inactive.
For O=C(COC(=O)c1ccc(CSc2ccc(Cl)cc2)cc1)Nc1ccccc1 the results were RAM inhibit 11, Yeast growth inh inactive, Measles CPE inactive, Yeast lifespan up inactive and RAM 5-FOA inactive.
For COc1ccc(N(CC(=O)NC(C)C)S(=O)(=O)c2ccc(NC(C)=O)cc2)cc1 the results were RAM inhibit inactive, Yeast growth inh inactive, Measles CPE inactive and Yeast lifespan up inactive.
CCOC(=O)C1=C(CC)Nc2ccccc2N=C1NC(=O)c1cc(S(=O)(=O)N(C)C)ccc1Cl was read as RAM inhibit 13.1, Yeast growth inh inactive, Measles CPE inactive, Yeast lifespan up inactive and RAM 5-FOA inactive.
For O=C(O)c1cc(-c2ccc(O)cc2)on1 the results were RAM inhibit inactive.
For Cc1ccc(NC(=O)CN(C)C(=O)COc2cc(F)ccc2[N+](=O)[O-])cc1 the results were RAM inhibit inactive.
Screening CN(/N=C/c1ccc2c(c1)OCO2)c1ccccc1 returned RAM inhibit inactive, Yeast growth inh inactive, Measles CPE inactive and Yeast lifespan up inactive.
COC(=O)c1ccccc1NC(=O)c1cccc(COc2ccccc2Cl)c1 was read as RAM inhibit 12, Yeast growth inh inactive, Measles CPE inactive, Yeast lifespan up inactive and RAM 5-FOA inactive.
Screening C=CCn1c(SCC(=O)Nc2ccccc2C)nnc1-c1ccncc1 returned RAM inhibit 14, Yeast growth inh inactive, Measles CPE inactive, Yeast lifespan up inactive and RAM 5-FOA inactive.
For C=C(C)COc1ccc(-c2n[nH]c(C)c2Oc2ccccc2OC)c(O)c1 the results were RAM inhibit inactive, Yeast growth inh inactive, Measles CPE inactive and Yeast lifespan up inactive.
`C=CCn1c(SCc2cc(=O)n3ccsc3n2)nc2ccccc2c1=O` gave RAM inhibit 14 and RAM 5-FOA inactive.
For OCCC1CN(Cc2nc3ccccc3[nH]2)CCN1C1CCCC1 (configuration not stated) the results were RAM inhibit inactive.
Screening CCOC(=O)c1sc(NC(=O)c2cccc(S(=O)(=O)N3CCN(C)CC3)c2)cc1C returned RAM inhibit inactive, Yeast growth inh inactive, Measles CPE inactive and Yeast lifespan up inactive.
Screening COc1cccc(NC(=O)C2CC(=O)N(C)C(=Nc3cccc(F)c3)S2)c1 (configuration not stated) returned RAM inhibit 19.5, Yeast growth inh inactive, Measles CPE inactive, Yeast lifespan up inactive and RAM 5-FOA inactive.
Screening COc1ccc(/C(O)=C2/C(=O)C(=O)N(c3ncccn3)C2c2ccc(C(C)(C)C)cc2)cc1 (configuration not stated) returned RAM inhibit inactive.
Screening O=C(Nc1nc2ccc(S(=O)(=O)N3CCOCC3)cc2s1)c1cccs1 returned RAM inhibit inactive.
`COc1ccc(C(=O)NCC(=O)OCc2cccc(Br)c2)cc1` gave RAM inhibit 12.6, Yeast growth inh inactive, Measles CPE inactive, Yeast lifespan up inactive and RAM 5-FOA inactive.
`CCOC(=O)C1=C(C)Nc2ccccc2N=C1NC(=O)c1cccc(S(=O)(=O)N(C)C)c1` gave RAM inhibit inactive, Yeast growth inh inactive, Measles CPE inactive and Yeast lifespan up inactive.
For COc1ccc(/C=C/C(=O)OCc2csc(-c3ccccc3)n2)cc1OC the results were RAM inhibit 15.8, Yeast growth inh inactive, Measles CPE inactive, Yeast lifespan up inactive and RAM 5-FOA inactive.
Screening CC(C)OC(=O)c1ccc(COC(=O)c2cccc(-c3nnc(-c4ccccc4)o3)c2)cc1 returned RAM inhibit 12.7, Yeast growth inh inactive, Measles CPE inactive, Yeast lifespan up inactive and RAM 5-FOA inactive.
CCCCOc1ccc(C(=O)N/C(=C\c2ccc(OC)cc2)C(=O)OCc2ccco2)cc1 was read as RAM inhibit 12.3, Yeast growth inh inactive, Measles CPE inactive, Yeast lifespan up inactive and RAM 5-FOA inactive.
For O=C(CCCn1c(=O)c2ccccc2n(CC(=O)N2CCN(c3ccccc3)CC2)c1=O)NCc1ccco1 the results were RAM inhibit inactive.
Screening COc1cc(S(=O)(=O)Nc2ccc(Br)cc2)ccc1N returned RAM inhibit inactive.
For CC(C)CNC(=O)c1ccccc1NC(=O)c1ccc(CSc2ccccc2)cc1 the results were RAM inhibit 18, Yeast growth inh inactive, Measles CPE inactive, Yeast lifespan up inactive and RAM 5-FOA inactive.
For CNc1ccc(/C=C/C(=O)c2ccc(C)cc2)cc1[N+](=O)[O-] the results were RAM inhibit inactive, Yeast growth inh inactive, Measles CPE inactive and Yeast lifespan up inactive.
`O=C(Nc1ccccc1)C1=C[C@@H](C2CCCCC2)C[C@@H](OCc2ccc(CO)cc2)O1` gave RAM inhibit 12 and RAM 5-FOA inactive.
`CC(C)c1ccc(-c2nc(N3CCCCC3)[nH]c(=O)c2C#N)cc1` gave RAM inhibit inactive, Yeast growth inh inactive, Measles CPE inactive and Yeast lifespan up inactive.
NNC(=O)CCc1nc2ccccc2[nH]1 was read as RAM inhibit inactive.
`Cn1c(SCC(=O)N2CCc3ccccc32)nnc1-c1ccc(S(=O)(=O)N2CCCC2)cc1` gave RAM inhibit 11.7, Yeast growth inh inactive, Measles CPE inactive, Yeast lifespan up inactive and RAM 5-FOA inactive.
For CCC(=O)N1CCc2cc(S(=O)(=O)NC(Cc3ccccc3)C(=O)NC3CCCCC3)ccc21 (configuration not stated) the results were RAM inhibit 14.0, Yeast growth inh inactive, Measles CPE inactive, Yeast lifespan up inactive and RAM 5-FOA inactive.
